From PubChem BioAssay
Rin1 Abl inh – blocks binding of human Rin1 to Abl. P00519+Q13671. TR-FRET Rin1/Abl binding, biochemical. inhibition, % at 7.35 µM. actives 0.4% (n = 360,000). AID 588664; in the data active = inhibition above about 5%, passing the limit was not always enough
CAL PDZ FP-1 – inhibitors of human CAL PDZ peptide binding; Q9HD26; purified CAL PDZ, TMR-peptide fluorescence polarization, 1 h; inhibition, % at 24.9 µM; actives 0.92% (n = 300,000);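 active = mean inhibition of at least 30% with at least half of replicates also reaching 30%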;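 also: 0% = DMSO neutral control and 100% = excess unlabeled competitor peptide PRC23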
ERAP1 HTS inh – ERAP1 (human) enzyme inhibition; Q9NZ08; recombinant ERAP1, Leu-AMC fluorescence, 60 min; inhibition, % at 10.7 µM; actives 0.15% (n = 340,000);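 active = mean replicate inhibition of at least 30%, or all replicates individually reaching that 30% level; inactive = mean below 30% and not every replicate reaching it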;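 also: 0% = neutral control wells and 100% = L-leucinethiol positive control wells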
PDI turbidity – blocks human protein disulfide isomerase activity. P07237. PDI insulin aggregation turbidity, A650, 90 min. actives 0.052% (n = 350,000). inhibition, % at 10 µM. AID 588391;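 active = mean inhibition across replicates of 30% or more, whatever share of single replicates reach that level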
Target sequence (P07237 whole entry, looked up): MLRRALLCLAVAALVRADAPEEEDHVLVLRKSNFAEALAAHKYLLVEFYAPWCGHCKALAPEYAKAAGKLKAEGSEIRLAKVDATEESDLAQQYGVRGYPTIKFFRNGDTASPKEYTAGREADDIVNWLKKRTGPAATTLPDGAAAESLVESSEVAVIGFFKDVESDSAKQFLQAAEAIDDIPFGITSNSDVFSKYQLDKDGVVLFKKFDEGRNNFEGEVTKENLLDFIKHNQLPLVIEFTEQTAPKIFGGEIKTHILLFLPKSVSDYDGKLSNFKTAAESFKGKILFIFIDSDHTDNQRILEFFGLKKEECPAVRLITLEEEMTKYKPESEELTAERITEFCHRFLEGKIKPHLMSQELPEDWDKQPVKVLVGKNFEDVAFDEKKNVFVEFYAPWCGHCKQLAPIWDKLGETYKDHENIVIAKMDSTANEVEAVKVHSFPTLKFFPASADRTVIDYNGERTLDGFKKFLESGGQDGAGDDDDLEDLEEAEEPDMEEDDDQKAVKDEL
CAL PDZ FP-2 – inhibitors of human CAL PDZ peptide binding; purified CAL PDZ, TMR-peptide fluorescence polarization, 1 h; Q9HD26; inhibition, % at 20 µM; AID 504414; actives 0.02% (n = 330,000);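 active = highest replicate inhibition of at least 40%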;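 also: plate controls were DMSO neutral control wells for no effect and unlabeled competitor peptide control wells for full effect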
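material = purified tagged CAL PDZ domain construct (CerCALP) | compound dosing = 20 µM, one dose | times = 1 h at RT | measured by = fluorescence polarization from S- and P-plane intensities, G-factor corrected | read-out = inhibition from polarization loss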
ERp5 inh – inhibitors of human ERp5. Q15084. ERp5 insulin aggregation, absorbance 650 nm, 90 min. inhibition, % at 9.99 µM. actives 0.05% (n = 350,000). AID 651711;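 active = mean replicate inhibition above about 25%, with every replicate also reaching it, limit read from the data, passing the limit was not always enough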
* hit, by the source's call; nt = no result given; + = active, no number; ! = not active in a repeat. The list is not random: actives were taken first. Their share in the collection is about 1.1%.

SMILES | Rin1 Abl inh | CAL PDZ FP-1 | ERAP1 HTS inh | PDI turbidity | CAL PDZ FP-2 | ERp5 inh
C[C@@H](NC(=O)C[C@@H]1CC[C@@H]2[C@H](COC[C@H](O)CN2C(=O)Nc2cccc(Cl)c2)O1)c1ccccc1 | nt | nt | -6 | nt | nt | 1
COc1cc(NC(=O)c2ccc3c(SCC(=O)O)c4c(nc3c2)CCC4)cc(OC)c1OC | -2 | -4 | -3 | 9 | -4 | 6
C[C@@H]1CN([C@H](C)CO)C(=O)Cc2cc(NC(=O)NC3CCCCC3)ccc2O[C@H]1CN(C)S(=O)(=O)c1cccs1 | nt | nt | 0 | nt | nt | 5
Cc1ccccc1NC(=O)COC(=O)C1=COCCO1 | 1 | -3 | -4 | 2 | 2 | -1
Cc1ccc(-n2c(SCC(=O)NCC3CCCO3)nc3ccccc3c2=O)cc1C (centres undefined) | -2 | nt | 5 | -1 | -1 | -3
Clc1cccc2c1CCN(Cc1nc(-c3cnccn3)no1)C2 | -4 | 56* | -1 | -1 | nt | -2
Cc1ccccc1S(=O)(=O)/N=C(/Nc1c(C)n(C)n(-c2ccccc2)c1=O)c1ccccc1 | 0 | 40* | 2 | -3 | -1 | 1
CCc1nnc(NS(=O)(=O)c2ccc(N3C(=O)c4ccccc4C3=O)cc2)s1 | 0 | 84* | -1 | -4 | -1 | -9
COc1ccc(CCNc2nc(-c3ccccn3)cs2)cc1OC | 1 | 49* | 0 | -3 | -2 | -3
CCSS(=O)(=O)c1cccc2cccnc12 | 1 | -5 | 96* | 0 | -1 | 2
CCCN(CC(=O)Nc1ccccc1C)C(=O)CCCc1c[nH]c2ccccc12 | 0 | 132* | 1 | 10 | 0 | -5
CC(=O)Nc1ccc(S(=O)(=O)NC(CC(=O)NCCC2=CCCCC2)C(C)C)cc1 (centres undefined) | 0 | 45* | nt | -4 | 0 | nt
C[C@@H]1CN([C@@H](C)CO)C(=O)c2cc(Br)cnc2O[C@H]1CN(C)Cc1ccccc1 | nt | nt | 2 | nt | nt | -8
CCc1ccccc1NC(=O)C1CCN(C(=O)c2cccs2)CC1 | 2 | -5 | -4 | -7 | -3 | 1
Cc1cc(-c2n[nH]c(=S)n2-c2ccccc2C)cs1 | 1 | 62* | nt | 2 | -1 | nt
Cc1nnc(SCC(=O)NC(C)(C)C)n1NCc1ccc(N(C)C)cc1 | -1 | 74* | 6 | 8 | -4 | 7
CN1CCN(C(=O)C2=C[C@H](c3ccccc3)C[C@H](OCCCCO)O2)CC1 | nt | nt | 1 | nt | nt | 2
COc1cccc(CNC(=O)C[C@H]2CC[C@@H](NC(=O)C3CCC3)[C@H](CO)O2)c1 | nt | nt | -2 | nt | nt | 0
COc1ccc(NC(=O)Nc2ccc(C(C)C)cc2)cc1 | 1 | -3 | -4 | 7 | -1 | -1
O=C(Nc1ccc(Cl)cc1)c1ccc(OCC2CCCO2)cc1 (centres undefined) | -1 | 34* | -1 | 4 | 0 | 4
CCOc1ncccc1C(=O)OCC(=O)N(CC(C)C)C1CCS(=O)(=O)C1 (centres undefined) | -1 | 57* | -1 | -1 | 0 | -2
C[C@@H]1CN([C@@H](C)CO)C(=O)Cc2cc(NS(=O)(=O)c3ccc(F)cc3)ccc2O[C@H]1CN(C)Cc1ccc(C(=O)O)cc1 | nt | nt | -2 | nt | nt | 9
COc1cc(NC(=S)N2CCN(S(=O)(=O)c3ccc(F)cc3)CC2)cc(OC)c1 | -2 | 48* | 0 | -3 | -2 | 3
Cc1nnc(SCC(=O)NC(C)(C)C)n1NCc1ccc(Cl)cc1 | -2 | 5 | 1 | -4 | 0 | 0
C[C@@H]1CN([C@@H](C)CO)C(=O)c2cc(-c3cncnc3)cnc2O[C@@H]1CN(C)Cc1ccc(F)cc1 | nt | nt | 0 | nt | nt | -5
O=C(COC(=O)Cn1cnc2ccccc21)Nc1cc2c(cc1Cl)C(=O)c1ccccc1C2=O | -11 | 80* | -1 | -4 | 1 | 3
C[C@@H]1CN([C@@H](C)CO)S(=O)(=O)c2ccc(C3=CCCCC3)cc2O[C@H]1CN(C)Cc1ccccn1 | nt | nt | 2 | nt | nt | 3
O=C(NCCc1ccncc1)[C@@H]1[C@@H](CO)[C@@H]2Cn3c(cccc3=O)[C@H]1N2Cc1ccccc1F | nt | nt | 0 | nt | nt | 0
O=C1c2ccccc2C(=O)c2c(Nc3ccc(CCO)cc3)ccc(O)c21 | -1 | -3 | 2 | -3 | nt | 3
